Out of some 320,000 compounds screened, about 200 (0.062%) were called active.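 The calls were made as follows: active = activation above that plate's cutoff, the mean activation of tested compounds plus 3 SD (cut at about 6.6% in these data, passing the limit was not always enough); inactive = the rest.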 What follows is part of a selection rich in actives, with near analogues and random picks from the rest.
The compounds below were run against Oxytocin receptor (Homo sapiens) (UniProt P30559) (assay: enhancers of oxytocin-evoked OXTR calcium signal – fluorescence, CHO-OTR cells, Fluo-8 calcium, primary screen (AID 2445;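 also: 100% uses oxytocin at 75 nM as the full agonist control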)). Conditions: Fluo-8 calcium fluorescence, potentiator mode, at 3 µM, active compounds read high, 0% = oxytocin EC15, 100% = EC100.
Sequence of Oxytocin receptor (Homo sapiens) (P30559 whole entry, looked up): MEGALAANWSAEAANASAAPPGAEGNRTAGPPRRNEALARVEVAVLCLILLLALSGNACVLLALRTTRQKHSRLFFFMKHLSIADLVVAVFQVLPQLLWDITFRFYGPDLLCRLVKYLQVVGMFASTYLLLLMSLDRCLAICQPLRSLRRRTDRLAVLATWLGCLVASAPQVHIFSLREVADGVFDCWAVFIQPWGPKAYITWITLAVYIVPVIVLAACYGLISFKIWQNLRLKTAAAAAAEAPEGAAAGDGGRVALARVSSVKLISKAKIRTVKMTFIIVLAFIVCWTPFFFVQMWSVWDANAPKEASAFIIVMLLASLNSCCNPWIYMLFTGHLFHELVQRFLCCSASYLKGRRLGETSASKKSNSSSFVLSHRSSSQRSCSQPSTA
In short: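 System: human OTR in CHO cells / Also added: sub-maximal oxytocin, roughly EC15 / Control set: EC15 oxytocin low, 75 nM oxytocin high / Schedule: 6 min compound pre-incubation at room temperature, 100 s kinetic read / Compound: single-point 3.0 µM / Replication: singlicate / Technique: Fluo-8 calcium dye fluorescence / Read-out basis: % activation of max/min ratio relative to oxytocin controls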

Row | Compound | activation
1 | CSc1cccc(NC(=O)CSc2ccccc2)c1 | -15.7% (inactive)
2 | O=S1(=O)CCOC[C@H](CC2CCCCC2)N1Cc1ccc(F)cc1 | 0.09% (inactive)
3 | Cn1c(=O)c2sccc2n(Cc2ccc(Br)cc2)c1=O | -7.63% (inactive)
4 | CCCCCCNS(=O)(=O)c1ccccc1Br | -3.1% (inactive)
5 | COc1cc(S(=O)(=O)N2CCN(C(=O)C3CC3)CC2)ccc1NC(C)=O | 5.54% (inactive)
6 | Cc1cccc(OCC(O)CN2CCN(S(=O)(=O)c3ccc(C)cc3C)CC2)c1 (stereo unspecified) | -12% (inactive)
7 | COc1ccc(NC(=O)CCNS(=O)(=O)c2ccc3c(c2)c(=O)n(C)c(=O)n3C)cc1OC | -4.46% (inactive)
8 | O=C(Nc1nc(-c2ccco2)c(-c2ccco2)s1)c1ccco1 | -4.21% (inactive)
9 | CCCCCCSc1ccc(-c2nc3ccc(Cl)cn3c2NCc2ccccc2)cc1 | -4.96% (inactive)
10 | Cc1cc(C)cc(N(CCC#N)C(=O)CN2C(=O)NC3(CCCC3)C2=O)c1 | -5.16% (inactive)
11 | COc1ccc(Cl)cc1NC(=O)CN(C)C(=O)CCCc1c[nH]c2ccccc12 | -8.97% (inactive)
12 | Cc1ccc(S(=O)(=O)NCC2CCC(C(=O)N3CCOCC3)CC2)cc1 (stereo unspecified) | -11.8% (inactive)
13 | CCCc1cc(=O)oc2cc(OCC(=O)Nc3ccc(CN4CCOCC4)cc3)c(Cl)cc12 | 2.03% (inactive)
14 | Brc1ccc(-c2n(-c3ccccn3)c3ccccc3[n+]2-c2ccccn2)cc1 | -4.84% (inactive)
15 | Cc1cccc2c1-c1sc(C(=O)NCCCN3CCc4ccccc4C3)cc1CO2 | -6.4% (inactive)
16 | CCOC(=O)C1=C(N)N2C(=O)C(C)SC2=C(C(=O)OCC)C1c1cc(OC)c(OC)c(OC)c1 (stereo unspecified) | 3.06% (inactive)
17 | NC1=NN(c2cccc(C(=O)O)c2)C(=O)C1 | -3.83% (inactive)
18 | CN1C(=O)[C@H]2[C@@H](C3CC3)N3C(=O)CN(Cc4ccccc4)C(=O)[C@@]3(C)[C@H]2C1=O | -2.37% (inactive)

Row | Compound | activation
19 | [O-][n+]1ccc(OCc2ccccc2)cc1 | -0.76% (inactive)
20 | O=C1CCCc2nn(-c3ccccc3)nc21 | -20.3% (inactive)
21 | CCS(=O)(=O)c1ccc2c(c1)N(S(=O)(=O)c1ccccc1)CC(C(=O)O)O2 (stereo unspecified) | -11.9% (inactive)
22 | O=C(O)CCCCOn1ccnc1 | 3.24% (inactive)
23 | Nc1ccc(SCCN2C(=O)c3ccccc3C2=O)cc1 | -2.44% (inactive)
24 | COc1cc(OC)cc(C(=O)N[C@H](C(=O)NNC(=O)c2ccc(Br)cc2)C(C)C)c1 | 0.41% (inactive)
25 | CC(C)Oc1ccccc1C(=O)NC(CO)C(=O)O (stereo unspecified) | 7% (inactive)
26 | O=C(COC(=O)c1cc(S(=O)(=O)N2CCOCC2)ccc1Cl)NCCc1ccccc1 | -5.23% (inactive)
27 | Cc1c(C)c2c(OCC(=O)N[C@@H](C(=O)O)c3ccccc3)cc3c(c2oc1=O)CCC(C)(C)O3 | 0.86% (inactive)
28 | CC1(C)CC(=O)CC2(C1)NCC(c1ccccc1Cl)c1c2[nH]c2ccccc12 (stereo unspecified) | -23.6% (inactive)
29 | O=C(COc1ncnc2c(Cl)cc(Cl)cc12)N1CCN(S(=O)(=O)c2ccccc2)CC1 | -0.15% (inactive)
30 | CC1CCC2CCCCC2N1C(=O)c1cc([N+](=O)[O-])cc([N+](=O)[O-])c1 (stereo unspecified) | -6.56% (inactive)
31 | COc1ccc(CNc2cc(C)cc(C)c2)cc1OC | -5.89% (inactive)
32 | COc1ccc(N(C(=O)c2snc(C(N)=O)c2N)C(C(=O)NC2CCCC2)c2ccc(C)o2)c(OC)c1 (stereo unspecified) | -3.04% (inactive)
33 | CCc1nn(CCCC(=O)NCc2ccc(C)cc2)c(=O)c2cc3occc3n12 | -17.3% (inactive)
34 | Cc1c(Cl)cccc1NC(=O)[C@@]1(CC(=O)O)CC(/C=C/c2ccccc2)=NO1 | -10.7% (inactive)
35 | CCOc1ccccc1NC(=O)CCc1nnc2ccc(NCc3ccco3)nn12 | 0.12% (inactive)
36 | COCCn1c(CN(Cc2ccccc2)Cc2ccccc2)nc2c1c(=O)n(C)c(=O)n2C | 6.98% (active)

Source: PubChem BioAssay AID2445 (The Scripps Research Institute Molecular Screening Center, 2010)
